# From ChEMBL document CHEMBL4513216, “Probing the Open Global Health Chemical Diversity Library for Multistage-Active Starting Points for Next-Generation Antimalarials” (ACS Infect Dis, 2020)
# Assay: Toxicity liver stage against HepG2, at 10uM
# Format: cell-based
# Parameters: test concentration 10 uM, cell line HepG2-A16-CD81EGFP
# Settings: human, HepG2-A16-CD81EGFP cells; read-out: INHIBITION
# Procedure, shortened: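 Uninfected HepG2-A16-CD81EGFP cells, 3 × 10^3 per well, 1536-well, plated on prespotted compound at 10 μM final, parasite-free screening media added to match infected plates; puromycin 10 μM positive, DMSO 0.5% negative; run in parallel with 48 h PbLuc assay at 37 °C, 5% CO2; viability by CellTiter-Glo luminescence, normalized to controls.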
row,Structure (SMILES),cytotoxicity at 10 µM
1,c1ccc2c(Cc3nnc([C@H]4CCN(CC5CC5)C4)o3)c[nH]c2c1,4.73%
2,CC(C)C1SCC(=O)Nc2c1cnn2-c1ccc(Cl)cc1F (configuration not stated),17.2%
3,Cc1cnc2n(c1=O)C(CC(=O)NCc1cccs1)CS2 (configuration not stated),4.68%
4,Cc1nnc2ccc(OCCNS(C)(=O)=O)nn12,-6.02%
5,CCS(=O)(=O)N1CCC(c2nnc(C(F)(F)F)o2)CC1,-11%
6,CN(C)c1ccc(C(O)CNC(=O)NCCCc2ccccc2)cc1 (configuration not stated),-10%
7,O=C(NCCn1nc(-n2cncn2)ccc1=O)c1ccsc1,1.99%
8,Cc1cc(S(=O)(=O)N2CCC(S(C)(=O)=O)C2)ccc1F (configuration not stated),0.246%
9,COC(=O)c1ccc(C(=O)NCc2nn(C)c3c2COCC3)cc1,7.91%
10,O=C(Cc1cccs1)Nc1cnn(C2CCOC2)c1 (configuration not stated),-7.86%
11,CC(C)NC(=O)N1CC[C@@H]2[C@@H]1CC(=O)N2Cc1cccnc1,4.67%
12,CC[C@H]1N(Cc2ccc(OC)cc2)CCC[C@]12CCC(=O)N2C,-5.6%
13,O=C(CC1CC1)N1CCCC2(CCC(=O)N2CC2CC2)CC1 (configuration not stated),0.964%
14,Cc1nc(CN2CCC3(CC2)NC(=O)CC3c2cccnc2)cs1 (configuration not stated),-2.27%
15,Cc1ccoc1C(=O)N1CC(C(=O)NCC2CC2)C2(CCOCC2)C1 (configuration not stated),-3%
16,O=c1[nH]nc2c(S(=O)(=O)N3CCCC3)cccn12,-4.52%
17,CCc1c(C(=O)O)nnn1-c1cccc(C)c1C,-16.1%
18,Cc1c(CN2CCOCC2)c(O)n(CCc2ccccc2)c(=O)c1C#N,4.1%
19,CCOCCCNC(=O)c1cc(OC)c2ccoc2c1,6.51%
20,Cc1cc(C)n(CC(=O)Nc2cc(-c3ccncc3)[nH]n2)n1,-5.77%
21,O=C(CCn1cccn1)N1CCC(c2nnc(-c3ccsc3)o2)CC1,4.25%
22,CNC(=O)C1CCCN(C(=O)c2cncs2)C1 (configuration not stated),4.94%
23,CSc1ncc(C(=O)NCCn2nccc2C)cn1,2.86%

row,Structure (SMILES),cytotoxicity at 10 µM
1,Oc1cc(CC2COCCN(CC3(O)CCOCC3)C2)ncn1 (configuration not stated),8.08%
2,OCCN1CCCCC1c1cc[nH]n1 (configuration not stated),-1.71%
3,CNC(=O)CNC(=O)Nc1ccc(Br)c(F)c1,5.44%
4,N#Cc1cn(C2CC2)c(=O)n(Cc2noc(-c3cccs3)n2)c1=O,13%
5,CC(C)n1nnnc1-c1ccc(NC(=O)C(C)(C)C#N)cc1F,-7.36%
6,N#CCCN(C(=O)COC1CCCC1)C1CC1,-4.14%
7,COc1c(C2CCCN2Cc2nnc(C3CC3)n2C)c(C)nn1C (configuration not stated),7.06%
8,CN(CCc1ccccn1)C(=O)Cn1cc(-c2ccccc2)nn1,0.788%
9,Cc1nc(C)c(C(=O)Nc2ccc(-c3nnc(N(C)C)o3)cc2)o1,1.87%
10,CC(c1ccco1)N(C(=O)Cn1nc2n(c1=O)CCCCC2)C1CC1 (configuration not stated),-6.17%
11,CC(c1ccco1)N(C)C(=O)NCCOc1ccc(C#N)cc1 (configuration not stated),-2.98%
12,O=C(c1cc(C2CC2)[nH]n1)N1CCN(c2nccs2)CC1,1.39%
13,O=C1CN(C(=O)c2cc(Cl)ccc2F)c2ccncc2N1,5.92%
14,CC(C)(C(=O)NCCS(N)(=O)=O)c1cccc(Br)c1,-8.35%
15,O=c1[nH]c(CCN2CCN(CC(F)(F)F)CC2)nc2ccccc12,4.44%
16,N#Cc1cc(CSCCN2CCOCC2)ccc1F,-7.73%
17,CC(C)N(C)S(=O)(=O)N1CCCC1CC(=O)c1cccs1 (configuration not stated),5.17%
18,Cn1nccc1CNS(=O)(=O)c1cc(F)ccc1Br,11.8%
19,NC(=O)NC(=O)CCN(Cc1ccccc1)CC1CCOCC1,-1.86%
20,CC(C)c1nnc2n1CC(CNCc1ccsc1)CC2 (configuration not stated),-1.61%
21,O=C(NCCNc1ncccn1)N1CCCC1c1ccc(F)cc1 (configuration not stated),0.932%
22,CCN(CC)C(CNC(=O)c1ccc(S(=O)(=O)NC)cc1)c1ccco1 (configuration not stated),-13.5%
23,CN1CCCN(C(=O)c2cnsn2)c2cc(Cl)ccc21,-7.34%

row,Structure (SMILES),cytotoxicity at 10 µM
1,O=C(c1cccc(Cl)c1Cl)N1CCN(CC(O)Cn2cccn2)CC1 (configuration not stated),-14.3%
2,Cc1ccsc1CN(C)Cn1nccc1-c1cccnc1,7.49%
3,CS(=O)(=O)CCSc1n[nH]c(-c2ccc3c(c2)CCC3)n1,-2.14%
4,Cn1nc(C(=O)N(CC(F)(F)F)c2cccc(Cl)c2)ccc1=O,7.48%
5,CCNC(=O)CN1CCSC2(CCCCC2)C1,-2.64%
6,O=C(Cc1ccc(S(=O)(=O)C(F)F)cc1)N1CCCC1,-13.5%
7,O=C1C(Sc2nnnn2C2CC2)CCN1c1ccccc1F (configuration not stated),4.05%
8,CC(C)N(CCCNC(=O)C1CC1)S(C)(=O)=O,-5.55%
9,Cc1noc(CCCc2nc(C3CCOC3)no2)n1 (configuration not stated),3.5%
10,O=C(C1CCCN(CCc2ccc3c(c2)CCO3)C1)N1CCCC1 (configuration not stated),-19.8%
11,Cc1ccc2nc(C)c(C)c(C(=O)N3CCS(=O)(=O)CC3)c2c1,3.24%
12,CN(CCO)Cc1nnc(C2CCN(CC(C)(C)C)CC2)n1C,1.89%
13,CCN(CC)c1ncccc1CNCc1cc2ccccc2s1,4.43%
14,COc1cccc(-n2cc(-c3ccnc(N[C@H](CO)C(C)C)n3)cn2)c1,-2.04%
15,C[C@@H]1CN(S(=O)(=O)c2ccc(F)cc2Cl)C[C@]1(C)O,-2.83%
16,O=C(NCc1ccc(CO)cc1)C1CCOc2ccccc2C1 (configuration not stated),-3.54%
17,Cc1nc2c(c(NCC(=O)NC(C)C)n1)Cc1ccccc1OC2,4.81%
18,O=C(CCCOCc1ccccc1)N1CCCC(c2ncc[nH]2)C1 (configuration not stated),8.54%
19,COc1ccc(-n2c(COC(C)C)n[nH]c2=O)cc1,3.45%
20,O=S(=O)(CC1CC1)c1ncc(CN2CCSCC2)n1CC1CCCO1 (configuration not stated),-1.07%
21,CCCc1cc(NCc2ccc(CO)cc2)n2nccc2n1,-14.1%
22,O=C(c1ccc(=O)[nH]c1)N1CCCC1c1nc2cc(F)ccc2[nH]1 (configuration not stated),14.3%
23,CC(C)c1cc(C2CCCN2C(=O)CN2C(=O)CCNC2=O)no1 (configuration not stated),18.8%

row,Structure (SMILES),cytotoxicity at 10 µM
1,CN(C)c1nc2c(c(=O)[nH]1)CCN(C(=O)C1CCCO1)C2 (configuration not stated),-43.3%
2,COc1cc(NCC(c2ccccn2)N2CCOCC2)ncn1 (configuration not stated),-49.1%
3,Cc1cc2nc(C(C)C)cc(N3CCN(S(N)(=O)=O)CC3)n2n1,-11.3%
4,O=C(NC1CCCC1)N1C[C@H]2CN(c3ccccn3)C[C@@]2(C(=O)O)C1,6.12%
5,CCCc1ccc(CN2C[C@H]3C(=O)N(CC4CC4)C[C@@]3(C(=O)O)C2)o1,-3.86%
6,COCCOCC(=O)N(Cc1cccc(C)c1)C(C)C,-12.4%
7,Cc1cc(C)n(NC(=O)c2cccc3c2OCC3)c(=O)c1,1.91%
8,CCc1noc(C)c1-c1nc(Cc2cccs2)nn1C1CCN(C)CC1,-17.3%
9,CN1CCN(C2CCN(CCOc3cccc(F)c3)CC2)C1=O,-2.45%
10,CC(C)c1n[nH]c(C2CN(C(=O)c3cn4ccccc4n3)CCO2)n1 (configuration not stated),0.153%
11,Cc1nc(C)n(CC2CN(Cc3ccccc3C#N)CCO2)n1 (configuration not stated),-8.8%
12,O=C(c1cc(-c2cccs2)on1)N1CCCCC1Cn1cccn1 (configuration not stated),-2.93%
13,CC(C)c1ncncc1C(=O)N1CCN(Cc2ccccn2)CC1,-2.87%
14,CCc1nc(C2CCCN2C(=O)Cc2cccs2)no1 (configuration not stated),-7.85%
15,Cc1ncsc1C(=O)N(Cc1cccs1)C1CC1,-6.13%
16,CC(C)N1CC(C(=O)NCc2cccnc2-n2cccn2)CC1=O (configuration not stated),-10.8%
17,Cc1cnn(CC2CCCN2Cc2c(C)noc2C)c1 (configuration not stated),-15.8%
18,CC(C)(C)n1cc(C(=O)N2CCN(Cc3ccco3)CC2)cn1,-7.36%
19,CCC1CN(CC(=O)N2CCCC2)CCN1CCOC (configuration not stated),-4.22%
20,Cc1nc(C)n(CC2CCCCN2Cc2nnc(C3CC3)o2)n1 (configuration not stated),-10.7%
21,CC(C)c1nn(C)c(N(C)C)c1CNCC(O)c1ccccc1F (configuration not stated),-5.87%
22,CN(Cc1ccsc1)C(=O)c1cccc(F)c1,-2.45%
23,CC(C)CN1CCN(C(=O)Nc2cc(C(F)(F)F)c[nH]c2=O)CC1,-3.43%

row,Structure (SMILES),cytotoxicity at 10 µM
1,CCOCC(O)CN1CCN(C(=O)c2cccnc2OC)CC1 (configuration not stated),-4.71%
2,CC(C)=CCN(C)C1CCCN(Cc2noc(C)n2)C1 (configuration not stated),-19.6%
3,CC(NCc1c(C(C)C)nn(C)c1N1CCOCC1)C(N)=O (configuration not stated),-5.23%
4,O=C(Nc1ccccc1OC(F)F)C1=NN(c2ccccc2)C(=O)CN1,-3.58%
5,CCc1n[nH]c(C2CN(C(=O)c3cc4c(s3)CCCC4)CCO2)n1 (configuration not stated),-10.1%
6,CC(C)c1n[nH]c(C2CN(C(=O)CCn3ccccc3=O)CCO2)n1 (configuration not stated),4.48%
7,Cc1cnc(CN(C)CC2CCCN2c2cccnn2)cn1 (configuration not stated),-0.241%
8,CCc1n[nH]c(C2CN(C(=O)c3cnc[nH]3)CCO2)n1 (configuration not stated),-0.481%
9,c1cnn(CCNCc2csc(-c3ccsc3)n2)c1,1.97%
10,CC(C)CN1CCC2(CC1)CN(C(=O)C(C)C)C2,-2.16%
11,O=C(NCc1cncc2c1CCN(Cc1ccoc1)C2)C1CC1,4.03%
12,Cc1cccc(CN2CC[C@@H]3[C@@H]2CCN3C(=O)c2ccoc2C)n1,-3.99%
13,O=C1CC[C@H]2[C@H](CCN2C(=O)C2CCCO2)N1Cc1cccnc1 (some centres not stated),-8.6%
14,CCOC(=O)[C@]12CCCN(Cc3nccs3)C[C@H]1CN(S(C)(=O)=O)C2,-5.79%
15,COc1ncccc1CN1C[C@@H]2COC[C@]2(CNS(C)(=O)=O)C1,8.01%
16,FC(F)(F)c1ccnc(N2C[C@H]3CCN(c4cccnc4)C[C@H]3C2)n1,6.88%
17,OC(CN1CCN(Cc2cc(F)cc(F)c2)CC1)C1CC1 (configuration not stated),11.5%
18,Cc1ccc(CN2CCC3(CC2)CCN(C(=O)c2cccn2C)C3)cc1,-2.6%
19,Cc1ccoc1C1=NNC(=CN2CCn3c(nnc3C3CC3)C2)O1,7.65%
20,Cn1cnnc1SCC(=O)N1C[C@@H]2CC[C@H]1CN(Cc1cccnc1)C2,-2.82%
